# Assay outcomes (PubChem)
# SENP7 inh = SENP7 protease inhibitors, primary screen, biochemical, luminescence, uHTS | Sentrin-specific protease 7 (Homo sapiens), Q9BQF6 | recombinant SENP7, Z-RLRGG-aminoluciferin luminescence, 40 min | inhibition, % at 5 µM | actives 1.5% (n = 330,000);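 active = inhibition above about 50% at the single test dose, limit read from the data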
# Target sequence (Q9BQF6 706-1050 limits assumed): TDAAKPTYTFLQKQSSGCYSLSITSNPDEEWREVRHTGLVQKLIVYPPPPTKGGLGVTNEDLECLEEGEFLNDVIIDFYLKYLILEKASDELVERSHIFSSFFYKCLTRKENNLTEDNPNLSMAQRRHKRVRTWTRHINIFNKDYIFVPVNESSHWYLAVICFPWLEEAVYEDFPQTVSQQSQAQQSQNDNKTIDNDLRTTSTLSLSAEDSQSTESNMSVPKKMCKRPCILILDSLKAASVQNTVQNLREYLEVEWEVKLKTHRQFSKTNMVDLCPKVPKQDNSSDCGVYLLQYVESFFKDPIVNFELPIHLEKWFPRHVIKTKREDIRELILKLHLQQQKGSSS
# SENP6 block = SENP6 protease inhibitors, primary screen, biochemical, luminescence, uHTS; Recombinant SENP6 catalytic domain, aminoluciferin luminescence; Sentrin-specific protease 6 (Homo sapiens), Q9GZR1; actives 1.8% (n = 330,000); AID 2599, 2010; inhibition, % at 10 µM;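 active = inhibition above about 50% at the single tested dose, limit read from the data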
# SENP8 block-1 = human SENP8 protease inhibitors, primary screen, biochemical, fluorescence, Nedd8 protein substrate, uHTS; Sentrin-specific protease 8 (Homo sapiens), Q96LD8; recombinant SENP8; inhibition, % at 20 µM; actives 0.64% (n = 360,000); AID 602440, 2012; in the data active = inhibition mostly above about 40%, no sharp cut-off; inactive = mostly below about 27%
# SENP8 block-2 = SENP8 protease inhibitors, primary screen, biochemical, luminescence; Sentrin-specific protease 8 (Homo sapiens), Q96LD8; AID 2540, 2010; inhibition, % at 10 µM; actives 1.2% (n = 330,000); purified SENP8, Z-RLRGG-aminoluciferin cleavage; in the data active = inhibition above about 50%
# SENP1 FRET inh = human SENP1 catalytic domain inhibitors, primary screen, biochemical, FRET, uHTS | Sentrin-specific protease 1 (Homo sapiens), Q9P0U3 | recombinant SENP1 catalytic domain, CyPet-SUMO1-YPet FRET cleavage | inhibition, % at 10 µM | actives 0.21% (n = 360,000);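 active = inhibition at least 30% at 10 µM, raw YFP signal under a set limit, fluorescence ratio 0.5 to 1.5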
# Target sequence (Q9P0U3 419-644 limits assumed): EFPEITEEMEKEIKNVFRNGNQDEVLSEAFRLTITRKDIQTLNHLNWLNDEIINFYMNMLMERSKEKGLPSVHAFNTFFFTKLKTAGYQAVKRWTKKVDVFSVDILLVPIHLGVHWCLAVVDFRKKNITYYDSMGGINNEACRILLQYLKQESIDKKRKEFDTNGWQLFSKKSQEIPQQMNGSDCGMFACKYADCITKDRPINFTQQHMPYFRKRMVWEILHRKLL
#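 Test system: recombinant human SENP1 catalytic domain, His6-tagged / Medium: pH 8 Tris buffer with EDTA, NaCl, BME, BSA, NP40, catalase / Also added: SUMO1 FRET substrate flanked by Cypet and Ypet, 25 nM / Times: 50 min reaction at room temperature / Signal: FRET, CFP and YFP emission / Control set: no-enzyme low control and enzyme-plus-DMSO high control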
# Numbers stand for hits; – = inactive; · = no result given. Sampled rows, rich in hits. Any-hit rate of the full collection: about 2.5%.
SMILES,SENP7 inh,SENP6 block,SENP8 block-1,SENP8 block-2,SENP1 FRET inh
CCN(CC)c1ccc(/C=N/NC(=O)c2ccc(Br)o2)cc1,–,70,–,–,–
CNC[C@H](O)c1ccc(O)c(O)c1,–,–,55,–,–
FC(F)(F)C1=Nc2cccc3cccc(c23)N1,–,–,62,–,–
CC1CCCCC1NC(=O)CN1C(=O)CSc2cc(S(=O)(=O)N3CCCCCC3)ccc21 (stereo not given),–,–,–,–,–
CC(C(=O)Nc1ccc(F)c(F)c1)N1CCN(C)CC1 (stereo not given),–,–,–,–,–
CNc1ccccc1,–,–,–,–,–
CC(=O)Nc1ccc(N/C=C/C(=O)c2ccc(Cl)cc2)cc1,–,–,–,–,–
CN=c1scc(-c2ccccc2F)n1/N=C/c1ccc(O)c(O)c1O,·,·,43,·,–
COc1ccc(-n2c(C)nnc2SCC(=O)Nc2ccccc2F)cc1,–,–,–,–,–
CC(=O)NCCN=C(C)c1sc2ccccc2c1O,–,–,–,–,–
O=[N+]([O-])c1ccc(Nc2ccc3ccccc3c2)nc1,–,–,–,–,–
Cc1cc(OCc2nc3ccccc3s2)ccc1N,–,70,–,54,–
O=C1C2C3C=CC(O3)C2C(=O)N1N=Cc1cccc2ccccc12 (stereo not given),·,·,–,·,–
Cc1ccc(C(=O)OCC(=O)c2cc(C)n(CC3CCCO3)c2C)cc1 (stereo not given),–,–,–,–,–
C/C(=N/N=C(\C)c1ccccc1O)c1ccccc1O,–,–,–,–,–
COc1ccc(-c2cc3nc[nH]c(=O)c3s2)cc1,–,–,–,–,–
COc1ccc(CSc2nnnn2-c2ccc(C(N)=O)cc2)cc1[N+](=O)[O-],–,–,–,–,–
COc1ccc(N2CC(C(=O)Nc3ccccc3C(=O)NC3CC3)CC2=O)cc1 (stereo not given),–,–,–,–,–
O=c1ccc(N=Nc2ccccc2)ccc1O,·,·,43,·,–
C/C(=N/OC(=O)c1ccc(Cl)cc1Cl)c1oc(C)nc1C,87,90,–,83,–
COc1ccc(/C(N)=N/OC(=O)CSc2ccc(C)cc2)cc1,–,–,–,–,–
CCOc1ccc(N=Nc2c(=O)[nH]n3c(C)cc(C)nc23)cc1,–,–,53,–,–
COc1cccc(/C=N/Nc2nn3cnnc3c3ccccc23)c1O,–,–,–,–,55
O=C(Cc1cccs1)Nc1nc2c(s1)CCCC2,–,–,–,–,–
CCOc1ccc(-c2nc(CN3CCCCC3CCn3cccn3)c(C)o2)cc1 (stereo not given),–,–,–,–,–
SMILES,SENP7 inh,SENP6 block,SENP8 block-1,SENP8 block-2,SENP1 FRET inh
CC(=Nc1ccccc1O)c1sc2ccccc2c1O,–,–,–,–,–
N#Cc1c(N)nc(N)nc1Nc1ccc(Br)cc1,–,60,–,–,–
CCCOc1cccn2c(N(C)C(=O)c3ccccc3F)c(CC)nc12,·,·,–,·,–
COc1ccc(Nc2ccccc2N)cc1,–,–,–,–,34
Cc1ccc(S(=O)(=O)/C(C#N)=C/c2c(N3CC(C)OC(C)C3)nc3c(C)cccn3c2=O)cc1 (stereo not given),–,–,–,–,–
O=C(Cn1cc(SCc2ccccc2Cl)c2ccccc21)N1CCOCC1,–,75,–,–,–
Cn1nnnc1SCc1csc(C2C(C#N)=C(N)OC3=C2C(=O)CCC3)c1 (stereo not given),–,–,–,–,–
Cc1ccc(N2Cc3ccccc3C2=S)cc1,59,54,–,–,–
COc1ccc(C2=NC(c3ccccc3)CO2)cc1 (stereo not given),50,70,·,63,·
Cc1ccc(Nc2nnc(-c3ccccc3N)o2)cc1C,63,–,–,–,–
O=C(O)c1ccccc1C(=O)c1ccc2c(c1)N(Cc1ccc(Cl)c(Cl)c1)C(=O)CO2,–,–,–,–,–
COc1cc(OC)c(C(=O)/C=C/c2ccccc2)c(O)c1O,–,–,45,–,–
Cc1ccc(NC(=O)C[n+]2ccn(C3=C([O-])c4ccccc4C3=O)c2)cc1,–,–,–,–,–
CCn1nc(C)c(CNC(=O)C2CCC(=O)N(Cc3ccc(Cl)cc3)C2)c1C (stereo not given),–,–,–,–,–
OCC[C@H]1C[C@@H](O)[C@H](O)[C@]2(OCCc3ccccc32)O1,–,–,–,–,–
COc1ccccc1C(=O)OCc1c(F)cccc1Cl,–,–,–,–,–
CC1Oc2ccccc2N(CC(=O)NC2CCCCC2)C1=O (stereo not given),–,–,–,–,–
CC(=O)Nc1ccc(-c2cc3ccccc3o2)cc1,51,–,–,–,–
Cc1ccc(C(=O)COC(=O)c2cccc(O)c2)s1,95,93,–,83,–
CN(C)c1ccc(/C=N/N2CCN(c3ccccn3)CC2)cc1,78,74,–,62,–
CCN(CC(=O)Nc1ccccc1C(F)(F)F)C(=O)c1ccc(-n2nc(C)c(CCC(=O)OC)c2C)cc1,·,·,–,·,–
CC1(C(=O)NS(=O)(=O)c2ccccc2Cl)CCN1C(=O)c1ccco1 (stereo not given),·,·,–,·,–
CC(=O)N1CCc2c(sc(NC(=O)C3CC3)c2-c2nc3ccccc3s2)C1,–,68,–,–,–
Cc1ccc(C(=O)CCC(=O)N(C)CC(=O)Nc2ccccc2Br)cc1,–,–,–,–,–
O=C(Oc1ccc(-c2ccccc2)cc1)c1ccco1,·,·,–,·,–
SMILES,SENP7 inh,SENP6 block,SENP8 block-1,SENP8 block-2,SENP1 FRET inh
Oc1csc(Cc2nc(-c3ccc4ccccc4c3)cs2)n1,66,–,–,–,–
COc1ccc(N=[N+]([O-])c2ccc(OC)cc2)cc1,·,·,41,·,–
Nc1nc2c(s1)CCc1c-2cnn1-c1ccccc1,–,62,–,–,–
C=CCOC(=O)c1c(C)nc2cc3c(cc2c1C)OCO3,–,–,–,–,–
O=C1C(Cl)=C(NCCCO)C(=O)c2ccccc21,–,–,83,–,–
Cc1cccc(NC(=S)NNC(=O)c2ccccc2Br)c1,–,68,–,–,–
Nc1cc2nsnc2cc1Br,95,96,93,97,–
O=c1c(Cc2c(F)cccc2Cl)c(O)ccn1CCc1c[nH]c2ccccc12,–,–,–,–,–
